Compound activity as filed in PubChem BioAssay.
The list is not random: actives were taken first. Their share in the collection is about 2.6%.
Runt-SMMHC FRET: inhibitors of RUNX1 Runt–CBFb-SMMHC binding, primary screen, biochemical, FRET, Cerulean-Runt, Venus-CBFb-SMMHC, uHTS; hit rate 0.74% among 220,000; inhibition, % at 20 µM; Runt-related transcription factor 1 (Homo sapiens) + Core-binding factor subunit beta …; Cerulean-Runt/Venus-CBFb-SMMHC FRET ratio 530/480, 1 h;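 active means mean inhibition across duplicate retests at 20 µM reaching about 50%, limit read from the data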;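 further: 0% = DMSO wells and 100% = wells with excess untagged CBFb-SMMHC; inhibitors lower the FRET ratio by blocking Runt binding to CBFb-SMMHC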
Target sequence (Q01196 whole entry, looked up): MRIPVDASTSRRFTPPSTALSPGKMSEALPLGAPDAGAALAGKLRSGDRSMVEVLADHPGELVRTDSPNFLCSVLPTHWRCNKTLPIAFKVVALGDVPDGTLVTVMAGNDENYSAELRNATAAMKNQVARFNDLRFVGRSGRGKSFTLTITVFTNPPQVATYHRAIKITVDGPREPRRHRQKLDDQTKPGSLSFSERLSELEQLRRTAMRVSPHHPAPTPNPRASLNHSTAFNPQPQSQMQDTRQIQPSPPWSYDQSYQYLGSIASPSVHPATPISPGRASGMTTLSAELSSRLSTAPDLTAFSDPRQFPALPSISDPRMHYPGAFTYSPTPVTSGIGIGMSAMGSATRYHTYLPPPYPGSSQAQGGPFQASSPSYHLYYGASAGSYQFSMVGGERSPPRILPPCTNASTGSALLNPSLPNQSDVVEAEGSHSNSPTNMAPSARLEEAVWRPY
Target sequence (Q13951 whole entry, looked up): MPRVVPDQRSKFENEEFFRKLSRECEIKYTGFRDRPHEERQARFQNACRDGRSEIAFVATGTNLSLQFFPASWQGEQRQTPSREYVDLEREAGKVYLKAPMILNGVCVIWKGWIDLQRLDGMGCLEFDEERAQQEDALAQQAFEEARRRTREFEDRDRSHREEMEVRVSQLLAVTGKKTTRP
VIM-2 inh: VIM-2 metallo-beta-lactamase inhibitors, primary screen, biochemical, epi-absorbance readout, Pseudomonas aeruginosa enzyme. purified VIM-2, nitrocefin hydrolysis, epi-absorbance fluorescence. inhibition, % at 5.6 µM. hit rate 0.89% among 290,000. AID 1527, 2009;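 active means inhibition above the mean of all tested compounds plus 3 SD, cutoff set per screening run, cut at about 7.5% in these data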;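 further: red hydrolysis product quenches plate fluorescence so inhibitors raise well fluorescence; 0% = enzyme with DMSO and 100% = DMSO without enzyme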
IMP-1 inhibitor: IMP-1 metallo-beta-lactamase inhibitors, primary screen, biochemical, epi-absorbance readout, Pseudomonas aeruginosa enzyme; inhibition, % at 5.6 µM; hit rate 0.45% among 290,000; metallo-beta-lactamase IMP-1 (Pseudomonas aeruginosa); purified IMP-1, nitrocefin hydrolysis, epi-absorbance fluorescence;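 active means inhibition above the mean plus 3 SD of all compounds in the same screening run, cut at about 4.5% in these data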;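 further: 0% = IMP-1 with DMSO and 100% = DMSO wells lacking enzyme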
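system = purified recombinant IMP-1 beta-lactamase | amount = 0.2 nM IMP-1, as dispensed | medium = HEPES buffer pH 7.1 with ZnSO4 and Brij 35 | times = 25 °C, 15 min preincubation, 25 min reaction | detection = plate fluorescence quenching by hydrolysis product, ex 480/em 530 nm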
Runt-CBFb FRET: inhibitors of RUNX1 Runt–CBFb binding, primary screen, biochemical, FRET, Cerulean-Runt, Venus-CBFb, uHTS | inhibition, % at 20 µM | Cerulean-Runt/Venus-CBFb FRET ratio 530/480, 1 h | AID 1496, 2009 | hit rate 0.46% among 220,000;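 active means inhibition over about 50% at 20 µM in the single-dose screen, limit read from the data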;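 further: 0% = DMSO wells and 100% = excess unlabeled CBFb competitor control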
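Measured by: fluorescence energy transfer, 422 nm excitation, 530/480 nm emission; test system: Cerulean-tagged RUNX1 Runt domain (FRET donor) fusion protein; buffer or medium: Tris pH 7.5 buffer with BSA; compound: one dose, 20 µM compound, 1% DMSO; times: two 1 h room-temperature incubations shielded from light; benchmarks: unlabeled CBFb 5 µM, positive control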
RanGTP-Imp inh: inhibitors of RanGTP-importin-beta interaction, primary screen, biochemical, FRET, CFP-Ran, YFP-importin-beta, homogeneous. Ran GTPase (GTP-bound) - importin-beta complex. cell-free CFP-Ran/YFP-importin-beta FRET ratio. inhibition, % (concentration not given with the values). hit rate 1.1% among 300,000. AID 2216, 2009;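 active means more than half of the replicate wells show a fall in the fluorescence ratio signal beyond about 16%, limit read from the data, passing the limit was not always enough; inconclusive means exactly half of the replicate wells pass the set limit; inactive means fewer than half of replicates pass the limit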;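 further: 0% = DMSO wells and 100% = Ran loaded with GDP instead of GTP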
Active calls of the source: *; ? = inconclusive; nt = no result shown.

SMILES	Runt-SMMHC FRET	VIM-2 inh	IMP-1 inhibitor	Runt-CBFb FRET	RanGTP-Imp inh
Cc1cc(CC(=O)O)c2oc(-c3ccoc3)cc(=O)c2c1	nt	nt	nt	nt	2
CCN(CC)c1ccc(/C=c2\sc3nc4ccccc4n3c2=O)c(O)c1	92*	-1	-3	20	135*
COc1ccc(-c2nnc(-c3cc4c(ccc5ccccc54)oc3=O)o2)cc1	39	-5	-3	16	-6
COc1ccc(/C=C/C(=O)NC(=S)Nc2ccc(Br)cn2)cc1	nt	-1	-2	nt	0
O=C(O)c1cccc(-n2cccc2/C=C2/SC(=O)N(CC(=O)N3CCCC3)C2=O)c1	nt	3	-1	nt	4
COC(=O)C1=CN(Cc2cccs2)C=C(C(=O)OC)C1c1cccc(Cl)c1	85*	-2	-2	37	7
O=C(NCCCN1CCCCCC1)c1ccc2c(Cl)c3c(nc2c1)CCCC3	-1	1	-4	-1	2
Cc1ccccc1-n1nc2c(c1NC(=O)c1cc3ccccc3oc1=O)CS(=O)(=O)C2	39	0	0	10	17*
COc1ccccc1C(CNc1ncnc2sc(C)c(C)c12)N(C)C (stereo not drawn)	nt	7	-3	nt	2
O=C(NCCCc1ccc(F)cc1)C1CCC(=O)N(CCN2CCOCC2)C1 (stereo not drawn)	nt	-1	0	nt	1
O=C(O)c1[nH]c2ccccc2c1-c1ccccc1	-1	2	-3	-3	-2
CCN1CCN(CCCNC(=O)c2ccc3c(Cl)c4c(nc3c2)CCCC4)CC1	nt	11*	-1	nt	-1
CN1CCc2c(sc3nc(NN)n(Cc4ccccc4)c(=O)c23)C1	8	-3	-2	2	6
COc1ccc(S(=O)(=O)C(C#N)c2nc3ccccc3nc2N2CCC(C)CC2)cc1 (stereo not drawn)	-6	nt	nt	-1	27*
N#CC1=C(N)SC(N)=C(C#N)C1Cc1ccccc1	49	0	2	22	62*
CCCCn1c(N)c(N(CCC(C)C)C(=O)c2oc3ccc(OCC)cc3c2C)c(=O)[nH]c1=O	nt	nt	nt	nt	-3
CCOc1ccc(S(=O)(=O)NCCC(=O)NCCOc2ccccc2OC)cc1	nt	nt	nt	nt	5
Cc1sc2ncn(CCn3cnc4sc(C)c(C)c4c3=O)c(=O)c2c1C	-2	0	0	-2	1
COc1cc(C=C(c2nc3ccccc3s2)c2nc3ccccc3s2)cc(OC)c1O	2	-1	0	26	36*
CSc1ccc2nnc(-c3cccc(F)c3)n2n1	-5	10.0*	0	-2	-2
CC(C)CN(C(=O)COC(=O)CNC(=O)c1ccccc1F)c1c(N)n(Cc2ccccc2)c(=O)[nH]c1=O	nt	nt	nt	nt	8
NS(=O)(=O)c1ccc(NC(=S)NC(=O)c2ccc(Br)o2)cc1	6	-3	-4	7	-3
Cc1cc(Nc2ccc3c(c2)OCCO3)n2nc(C)nc2n1	0	14*	-3	4	-5
Cc1ccc2[nH]c(C(=O)O)c(-c3ccccc3)c2c1	0	9.9*	3	1	-3
O=c1oc2ccc3ccccc3c2cc1-c1nnc(-c2ccccc2)o1	39	-3	-3	76*	122*
SMILES	Runt-SMMHC FRET	VIM-2 inh	IMP-1 inhibitor	Runt-CBFb FRET	RanGTP-Imp inh
CCCCc1c(C)c(C#N)c2nc3ccccc3n2c1NCCN(C)C	nt	3	-2	nt	5
CN(C)c1ccc(/C=C(\Cl)c2nc3ccccc3s2)cc1	81*	0	-2	39	nt
O=C(CCCCCn1nnc2ccccc2c1=O)Nc1ccccc1Cl	nt	0	-2	nt	3
CN1CCN(c2ccc(NC(=S)NC(=O)c3cccc4c(Cl)cccc34)cc2)CC1	nt	8.3*	-2	nt	0
O=C(CN1C(=O)S/C(=C/c2cccn2-c2ccc(O)cc2)C1=O)N1CCCC1	nt	9.0*	-1	nt	-1
CN1CCc2c(sc3c2C(=O)NC(c2ccc(-c4ccc(Cl)cc4)o2)N3)C1 (stereo not drawn)	33	0	3	114*	90*
Cc1ccc(C(=O)Oc2cccnc2)cc1[N+](=O)[O-]	2	-3	-2	102*	1
Cc1cnc(N)c2c(=O)oc3ccccc3c12	4	8.4*	-4	5	3
COc1cc2ccccc2cc1C(=O)Nc1ccc(C)cn1	nt	-2	-2	nt	5
COC(=O)C1=CN(Cc2ccc(F)cc2)C=C(C(=O)OC)C1c1ccc(O)c(OC)c1	nt	0	0	nt	10
CCOCCCNC(=O)c1ccc(/C=C2\Oc3ccccc3N(C)C2=O)cc1	nt	7.7*	0	nt	?
COc1ccc(C2=C/C(=C\c3ccccc3OC(C)=O)C(=O)O2)cc1	nt	2	4	nt	35*
Cc1ccc(S(=O)(=O)NNC(=O)CCC(=O)Nc2ccccc2Cl)cc1	nt	-2	-3	nt	nt
N#CC1=C(N)SC(N)=C(C#N)C1CCc1ccccc1	39	-6	-1	26	?
NS(=O)(=O)c1ccc(NC(=S)NC(=O)c2ccc(-c3ccccc3)cc2)cc1	-15	0	5.5*	0	1
COc1ccc(C2=C/C(=C\c3cccc(OC(C)=O)c3)C(=O)O2)cc1	39	0	-2	-36	43*
Nn1cnc2scc(-c3ccc(Cl)cc3)c2c1=O	nt	-1	-3	nt	-2
COC(=O)c1cc(C(=O)OC)cc(N2C(=O)CC(NNC(=O)c3ccccc3Cl)C2=O)c1 (stereo not drawn)	5	9.6*	-1	-4	1
CCC(C)(C)NC(=O)C(c1ccccc1)N(Cc1cccs1)C(=O)Cn1nnc2ccccc21 (stereo not drawn)	nt	0	-1	nt	-2
CN1CCN(S(=O)(=O)c2ccc(NC(=S)NC(=O)c3ccc(Cl)cc3)cc2)CC1	0	27*	-2	3	nt
CCc1nn(-c2ccccc2)c2c1-c1cc(OC)c(OC)cc1C1(N2)C(=O)Nc2ccccc21 (stereo not drawn)	0	-2	1	0	31*
COc1ccc(NC2CCCN(C(=O)CCOc3ccccc3)C2)cc1 (stereo not drawn)	nt	2	-3	nt	9
O=c1oc2ccc3ccccc3c2cc1-c1nnc(-c2cccs2)o1	58*	-1	-1	19	114*
CCC(C)(C)NC(=O)C(c1ccc(C)o1)N(Cc1cccs1)C(=O)Cn1nnc2ccccc21 (stereo not drawn)	1	-4	10.0*	-2	0
Cc1cc(Nc2ccc(Br)cc2)n2nc(C)nc2n1	-6	5	-3	-2	5
O=C(Nc1nnc(-c2ccco2)s1)c1ccccc1	13	-3	-3	16	0
O=C(O)c1ccccc1C(=O)Nn1cnnc1	nt	-2	-3	nt	2
